The source of these data is ChEMBL document CHEMBL1147644, “Dipeptide nitrile inhibitors of cathepsin K” (Bioorg Med Chem Lett, 2006).

One series addresses T1, Cathepsin K (Homo sapiens, UniProt P43235).
T1 sequence (P43235 whole entry): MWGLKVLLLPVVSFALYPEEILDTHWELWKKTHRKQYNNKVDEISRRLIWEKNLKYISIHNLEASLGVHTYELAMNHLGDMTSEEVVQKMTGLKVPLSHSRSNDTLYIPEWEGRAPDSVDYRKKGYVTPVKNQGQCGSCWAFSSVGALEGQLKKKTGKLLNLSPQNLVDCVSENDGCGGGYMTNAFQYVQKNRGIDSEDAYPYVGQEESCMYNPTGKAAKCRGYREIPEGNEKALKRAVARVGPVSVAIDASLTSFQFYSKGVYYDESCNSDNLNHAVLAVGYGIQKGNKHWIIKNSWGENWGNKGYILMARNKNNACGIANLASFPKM
The series is described as follows: Inhibition of recombinant human cathepsin K.

In another series the target is Procathepsin L (Homo sapiens, UniProt P07711). The series is described as follows: Inhibition of recombinant human cathepsin L.
A further series addresses Cathepsin S (Homo sapiens, UniProt P25774). The experiment in a line: Inhibition of recombinant human cathepsin S.
A short description of series [1]: Clearance in rat. The series is classed as ADME, organism-based. Conditions: in vivo. In outline:
(§1)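 Cassette dosing of six compounds to conscious, fed, permanently cannulated rats. IV bolus of 1 mg kg^-1 in N-methyl-2-pyrrolidone/PEG200 (30:70, v/v). Oral dose of 3 mg kg^-1, dissolved or suspended with sonication in 1% tartaric acid plus 1% carboxymethyl cellulose in water. Same animals received both routes, with a 48 h washout between them. Femoral arterial blood sampled over 24 h. Plasma extracted by acetonitrile precipitation and parent drug quantified by HPLC/MS.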

Series [2] in a line: Volume of distribution in rat. The class given is ADME, organism-based. Conditions: in vivo, read-out: Vss. Summed up:
as §1

Series [3] is described as follows: Terminal half life in rat. The class given is ADME, organism-based. The note with it: in vivo. In outline:
as §1

The next series relates to Rattus norvegicus. The series is described as follows: Cmax in rat at 3 mg/kg, po normalized to 1 mg/kg. The series is classed as ADME, organism-based. The arrangement: dose 3 mg/kg, route oral. The note with it: in vivo. In outline:
as §1

Series [4] in a line: Oral bioavailability in rat. Conditions: in vivo. The series is classed as ADME, organism-based. In outline: as §1

As usually defined, the pIC50 is the IC50 on a negative log10 scale, so that one unit is a factor of ten. In general, clearance refers to the rate of elimination divided by the concentration. Lower therefore signals a low capacity for elimination. For orientation: half-life means the time needed for the level to fall by half in the phase considered. In general, Cmax refers to the maximum level reached in the sampled fluid or tissue. What is called bioavailability is the share of a dose that reaches the circulation, judged against a reference dose that is usually intravenous. Higher therefore signals good availability.

pIC50: −log10 of the molar value. Some results are limits rather than exact numbers.

Cathepsin S, sequence (P25774 whole entry): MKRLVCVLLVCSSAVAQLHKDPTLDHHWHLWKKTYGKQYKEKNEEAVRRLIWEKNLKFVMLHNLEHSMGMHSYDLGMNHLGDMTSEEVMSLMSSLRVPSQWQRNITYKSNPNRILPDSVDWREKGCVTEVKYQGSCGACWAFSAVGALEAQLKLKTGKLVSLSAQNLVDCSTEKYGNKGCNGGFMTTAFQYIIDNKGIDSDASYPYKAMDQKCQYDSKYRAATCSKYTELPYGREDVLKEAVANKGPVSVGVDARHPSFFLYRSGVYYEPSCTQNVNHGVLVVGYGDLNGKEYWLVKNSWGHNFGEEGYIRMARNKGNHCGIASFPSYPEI
Procathepsin L, sequence (P07711 whole entry): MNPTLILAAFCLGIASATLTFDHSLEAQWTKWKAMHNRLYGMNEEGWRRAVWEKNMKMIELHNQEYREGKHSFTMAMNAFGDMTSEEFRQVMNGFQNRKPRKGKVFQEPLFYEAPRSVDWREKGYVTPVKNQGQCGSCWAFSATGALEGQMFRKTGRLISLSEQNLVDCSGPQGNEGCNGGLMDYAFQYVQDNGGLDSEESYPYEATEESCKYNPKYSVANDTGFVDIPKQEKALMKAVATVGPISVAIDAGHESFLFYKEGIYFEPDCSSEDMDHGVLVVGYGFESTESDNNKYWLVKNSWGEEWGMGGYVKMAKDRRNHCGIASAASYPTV

In the case of `Cc1ccc(C[C@@H](C#N)NC(=O)[C@H](CC(C)C)NC(=O)OCc2ccccc2)cc1`, the pIC50 on Cathepsin K was 7.32; on Procathepsin L, 5.00; at Cathepsin S, under 5.00.
For `CC(C)C[C@H](NC(=O)OCc1ccccc1)C(=O)N[C@H](C#N)COC(C)(C)C`, the figures for the pIC50 at Cathepsin K, at Procathepsin L and on Cathepsin S were 6.62, 5.55 and 6.05, respectively.
For the molecule `CC(C)C[C@H](NC(=O)OCc1ccccc1)C(=O)N[C@H](C#N)COCc1ccccc1`, the figures for the pIC50 at Cathepsin K, on Procathepsin L and on Cathepsin S were 8.05, 5.77 and 6.01, respectively. In addition, the clearance in series [1] turned out to be 45 mL/min/kg. In series [2], the Vd was determined as 4.6 L/kg. In series [3], this molecule gave a half-life of 2.2 h. In the series with Rattus norvegicus, this molecule came in with a peak concentration (Cmax) of 44.3 nM. Also, the bioavailability in series [4] is 26.4%.
For `COc1ccc(C[C@@H](C#N)NC(=O)[C@H](CC(C)C)NC(=O)OCc2ccccc2)cc1`, the values for the negative-log IC50 (pIC50) at Cathepsin K, at Procathepsin L and on Cathepsin S were 7.20, 5.96 and 6.15, respectively.
As for `Cc1cccc(C[C@@H](C#N)NC(=O)[C@H](CC(C)C)NC(=O)OCc2ccccc2)c1`, the pIC50 is 6.92 on Cathepsin K, 5.11 on Procathepsin L and 5.64 at Cathepsin S.
In the same order, the values of `CC(C)C[C@H](NC(=O)C(C)(C)Nc1ccc(Cl)cc1)C(=O)N[C@H](C#N)COCc1ccccc1` are 6.37, 6.72 and 7.39.
Regarding `CC(C)C[C@H](NC(=O)CN1CCN(c2ccncc2)CC1)C(=O)N[C@H](C#N)COCc1ccccc1`, the pIC50 was 8.05 at Cathepsin K, 6.48 at Procathepsin L and 6.74 on Cathepsin S. Further, in series [1], the clearance was 320 mL/min/kg. The Vd in series [2] is 18 L/kg. In series [3], this molecule showed a half-life of 1 h. In the series on Rattus norvegicus, this molecule showed a peak concentration (Cmax) of 2.5 nM. In series [4], this molecule yielded a bioavailability of 3.5%.
For the molecule `CC(C)C[C@H](NC(=O)c1cc2ccccc2[nH]1)C(=O)N[C@H](C#N)COCc1ccccc1`, the results for the pIC50 at Cathepsin K, at Procathepsin L and at Cathepsin S were over 9.00, 6.81 and 7.54, respectively.
As to `Cc1nccn1CC(=O)N[C@@H](CC(C)C)C(=O)N[C@H](C#N)COCc1ccccc1`, the values for the negative-log IC50 (pIC50) on Procathepsin L and on Cathepsin S were 6.18 and 6.62, respectively.
Consider `CC(C)C[C@H](NC(=O)c1cc2ccccc2n1C)C(=O)N[C@H](C#N)COCc1ccccc1`, for which the pIC50 on Cathepsin K is over 9.00; on Procathepsin L, 7.08; on Cathepsin S, 7.33. The clearance in series [1] was determined as 82 mL/min/kg. The Vd in series [2] amounted to 7.7 L/kg. The same molecule gave a half-life in series [3] of 1.4 h. The molecule also yielded a Cmax with Rattus norvegicus of 51.1 nM. In series [4], this molecule gave a bioavailability of 30.1%.
`Cc1nc[nH]c1CC(=O)N[C@@H](CC(C)C)C(=O)N[C@H](C#N)COCc1ccccc1`: the negative logarithm of the IC50 (pIC50) on Cathepsin K is 7.62; at Procathepsin L, 6.96; on Cathepsin S, 6.89. In series [1], this molecule had a clearance of 396 mL/min/kg. Also, the Vd in series [2] turned out to be 4.3 L/kg. This molecule showed a half-life in series [3] of 0.2 h. This molecule yielded a Cmax in the series on Rattus norvegicus of 11.3 nM. Moreover, in series [4], the bioavailability came to 4.6%.
Turning to `CC(C)C[C@H](NC(=O)C(C)(C)Oc1ccc(Cl)cc1)C(=O)N[C@H](C#N)COCc1ccccc1`, the results for the negative logarithm of the IC50 (pIC50) on Cathepsin K, at Procathepsin L and on Cathepsin S were over 9.00, over 7.52 and 7.28, respectively. In series [1], this molecule returned a clearance of 141 mL/min/kg. Also, the Vd in series [2] turned out to be 13.6 L/kg. This molecule gave a half-life in series [3] of 3.1 h. The Cmax in the series with Rattus norvegicus turned out to be 3.5 nM. The molecule also displayed a bioavailability in series [4] of 10.1%.
For the molecule `CC(C)C[C@H](NC(=O)OCc1ccccc1)C(=O)N[C@H](C#N)Cc1ccc(C(F)(F)F)cc1`, the pIC50 on Cathepsin K was 7.37; on Procathepsin L, 5.10; at Cathepsin S, under 5.00.
Taken in the same sequence, the figures for `CC(C)C[C@H](NC(=O)CN1CCC(c2ccccc2)CC1)C(=O)N[C@H](C#N)COCc1ccccc1` were 7.08, 5.92 and 6.85.
Turning to `CC(C)C[C@H](NC(=O)OCc1ccccc1)C(=O)N[C@H](C#N)Cc1ccc(OCc2ccccc2)cc1`, the negative logarithm of the IC50 (pIC50) on Cathepsin K was under 6.00; on Procathepsin L, under 5.00; on Cathepsin S, under 5.00.
For `CC(C)C[C@H](NC(=O)OCc1ccccc1)C(=O)N[C@H](C#N)Cc1ccc(OC(C)(C)C)cc1`, the pIC50 on Cathepsin K was 6.40; on Procathepsin L it was 5.85; on Cathepsin S, under 5.00.
